Mdm2 MdmX PPI – inhibitors of human Mdm2-MdmX association, primary screen, cell-based, luminescence, split luciferase, SaOS-2, uHTS | Protein Mdm4 (Homo sapiens) + E3 ubiquitin-protein ligase Mdm2 (Homo sapiens), … | SaOS-2 split-luciferase Mdm2/MdmX complementation | inhibition, % at 8 µM | 330,000 tested, 3% active;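 active means inhibition of at least 50% at 8 µM in the primary screen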
Target sequence (O15151 whole entry, looked up): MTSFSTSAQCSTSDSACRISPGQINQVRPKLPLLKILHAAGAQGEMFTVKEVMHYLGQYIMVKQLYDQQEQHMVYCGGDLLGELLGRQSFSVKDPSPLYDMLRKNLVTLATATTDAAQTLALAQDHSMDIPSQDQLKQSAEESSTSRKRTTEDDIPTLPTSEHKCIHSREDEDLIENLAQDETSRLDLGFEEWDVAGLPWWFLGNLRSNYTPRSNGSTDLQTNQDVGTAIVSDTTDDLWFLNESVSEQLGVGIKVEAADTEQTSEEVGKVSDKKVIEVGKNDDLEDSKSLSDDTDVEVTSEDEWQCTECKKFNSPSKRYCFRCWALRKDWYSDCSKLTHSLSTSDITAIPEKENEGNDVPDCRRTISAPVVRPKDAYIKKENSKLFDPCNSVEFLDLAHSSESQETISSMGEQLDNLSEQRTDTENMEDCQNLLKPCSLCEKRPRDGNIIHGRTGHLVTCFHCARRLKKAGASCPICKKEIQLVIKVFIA
Target sequence (Q00987 whole entry, looked up): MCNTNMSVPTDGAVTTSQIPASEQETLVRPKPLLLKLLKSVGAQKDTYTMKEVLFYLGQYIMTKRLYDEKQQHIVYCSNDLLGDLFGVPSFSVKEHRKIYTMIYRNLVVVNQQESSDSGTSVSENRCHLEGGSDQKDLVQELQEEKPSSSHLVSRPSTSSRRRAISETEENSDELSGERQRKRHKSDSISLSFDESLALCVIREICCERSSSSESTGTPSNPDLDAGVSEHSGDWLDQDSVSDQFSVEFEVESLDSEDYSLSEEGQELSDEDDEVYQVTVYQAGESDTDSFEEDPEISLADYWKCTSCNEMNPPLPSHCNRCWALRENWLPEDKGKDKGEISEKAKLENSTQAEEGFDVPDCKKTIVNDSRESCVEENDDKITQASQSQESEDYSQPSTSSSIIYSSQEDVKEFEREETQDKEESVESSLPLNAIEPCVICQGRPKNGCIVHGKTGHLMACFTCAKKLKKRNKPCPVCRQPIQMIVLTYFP
UPR XBP1 act – activators of adaptive XBP1 UPR arm, primary screen, cell-based, CHO-XBP1 luciferase reporter, luminescence, uHTS; IRE1-XBP1 UPR activation; percent of tunicamycin response, DMSO as zero; activation, % at 20 µM; 330,000 tested, 0.33% active; AID 463104, 2010;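 active means versus positive control, 20 µM dose yields 30% or more activation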
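Assay system: IRE1-XBP1 luciferase reporter CHO line. Input: 1000 cells/well. Buffer or medium: F12 with 10% serum. Doses: 20 µM, 1% DMSO. Times: overnight seeding at 37 °C, 6 h compound treatment at 37 °C. Technique: Steady-Glo luciferase glow luminescence, 10 min after reagent addition.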
ABHD5-PLIN5 inh – ABHD5-PLIN5 interaction inhibitors, primary screen, cell lysate, split luciferase complementation, luminescence | Split G. princeps luciferase complementation, 4 h | inhibition, % at 4 µM | 360,000 tested, 0.78% active;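 active means inhibition above the mean inhibition across every tested compound plus 3 SD, cut at about 22% in these data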
Granule exo inh – LAMP-1 surface exposure blockers, TALL-104 cells – cell-based, flow cytometry, MLPCN library, primary screen. TALL-104 LAMP-1 surface exposure; cells stimulated with thapsigargin and PMA. 360,000 tested, 0.66% active. inhibition, % at 10 µM;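 active means inhibition above about 55%, limit read from the data; inconclusive means no clear call, values can overlap the other calls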
CHOP UPR activ – activators of apoptotic CHOP UPR arm, primary screen, cell-based, CHO-CHOP luciferase reporter, luminescence, uHTS; AID 449763, 2010; 330,000 tested, 0.34% active; activation, % at 10 µM; UPR activation; percent of tunicamycin response over DMSO baseline;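 active means at 10 µM dose, activation of 40% or more, normalized to positive control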
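Evaluation: % reporter activation, DMSO baseline versus tunicamycin full activation; System: CHO-CHOP luciferase reporter cell line; Input: 500 cells/well; Incubation: 6 h compound treatment, 37 °C; Measured by: Steady-Glo luciferase luminescence; Dosing: one dose, 10 µM in 0.5% DMSO; Buffer or medium: F12 medium, 10% FBS; Benchmarks: positive tunicamycin 10 µg/mL, negative DMSO alone.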
Exocytosis CP01 – inhibitors of lytic granule exocytosis, confirmation, TALL-104 cells, flow cytometry, Cherry Pick01; inhibition, % at 10 µM; LAMP-1 externalization; stimulated with PMA plus thapsigargin; shares compounds with Granule exo inh; 1,500 tested, 11% active; in the data active means inhibition above about 60%
Numbers stand for hits; . = inactive; ? = inconclusive; / = no result shown. An excerpt weighted towards active compounds, which were near 4% of everything screened.

SMILES | Mdm2 MdmX PPI | UPR XBP1 act | ABHD5-PLIN5 inh | Granule exo inh | CHOP UPR activ | Exocytosis CP01
CCSc1ncc(Cl)c(C(=O)Nc2ccccc2C)n1 | . | . | . | . | . | /
COc1cc(NC(=O)c2c(-c3ccccc3Cl)noc2C)c2ncccc2c1 | . | . | . | 82 | . | .
CCNC1=C(Cl)C(=O)c2ccccc2C1=O | . | . | . | . | . | /
CCOC(=O)N1CCN(S(=O)(=O)c2ccc(C(=O)Nc3nc4ccccc4s3)cc2)CC1 | . | . | . | 100.1 | . | .
Cc1ccc2oc(C(=O)N(C)Cc3ccc(C)o3)c(C)c2c1 | . | . | . | 81 | . | .
CC[C@]12c3[nH]c4ccc(OC)cc4c3CCN1C(=O)C(CC(=O)NCC13CC4CC(CC(C4)C1)C3)C[C@@H]2C(=O)N1CCN(C(=O)C2CC2)CC1 (some centres not stated) | . | . | . | . | . | /
CCOC(=O)C1CCCN(Cc2ccc(OCc3ccccc3)c(OC)c2)C1 (configuration not stated) | . | . | . | 57 | . | .
CC(C)C[C@H]1CNC(=S)N1C[C@H]1CCCN1C[C@H](Cc1ccccc1)N1C[C@H](Cc2ccc(O)cc2)N(CCc2ccccc2)C1=S | / | / | . | . | / | /
CCOC(=O)c1c(-c2ccc(Cl)cc2)csc1NC(=O)CNCc1ccco1 | . | . | . | . | . | /
COc1cc(C(CC(=O)N2CCCC2)c2c(OC)cc(OC)c3c(-c4ccccc4)cc(=O)oc23)cc(OC)c1OC (configuration not stated) | . | . | . | . | . | /
CCOC(=O)c1c(-c2ccc(C)o2)csc1NC(=O)CN1CCCCC1 | . | . | . | . | . | /
CCC(C)[C@H](NC(=O)NCc1ccccc1)C(=O)O (some centres not stated) | . | . | . | 100 | . | .
Cn1c(=O)c(NC2CCCCC2)c2c3c(cccc31)C(=O)c1ccccc1-2 | . | . | . | 90 | . | 101
CCc1cccc(CC)c1NC(=S)NCCc1ccc(O)c(O)c1 | . | . | . | . | . | /
CC1=C(C(=O)OCc2ccccc2)C(c2ccc(Cl)cc2Cl)NC(=O)N1CCCC(=O)O (configuration not stated) | . | . | . | 75 | . | .
C=CCN(C(=O)CCc1ccccc1OC)c1nc(-c2ccc(S(C)(=O)=O)cc2)cs1 | . | . | . | 83 | . | .
O=C(c1nn2c(C(F)(F)F)cc(-c3cccs3)nc2c1Br)N1CCCc2ccccc21 | . | . | . | . | . | /
COc1ccc2c(c1)c(CC(=O)Nc1ccc(C(C)=O)cc1)c(C)n2C(=O)c1ccc(Cl)cc1 | . | . | . | . | . | /
COCOCCn1cc(CN2CCS(=O)(=O)N(Cc3ccc(-c4ccc(Cl)c(Cl)c4)cc3)C(C(C)C)C2=O)nn1 (configuration not stated) | / | / | . | 57.3 | / | .
COc1ccc(CNC(=O)[C@@H]2CC=C[C@@H]3CCN(Cc4ccc(Cl)c(Cl)c4)C(=O)[C@@H]32)cc1 | . | . | . | . | . | /
Cc1sc2ncn(CC(=O)OCC(=O)NC(C)(C)C)c(=O)c2c1C | . | . | . | . | . | /
O=C(COC(=O)Cc1c[nH]c2ccccc12)NC1CCCCC1 | . | . | . | 77 | . | .
O=C(CC12CC3CC(CC(C3)C1)C2)NC(Cc1ccccc1)C(=O)O (configuration not stated) | . | . | . | . | . | /
C/C(=N\NC(=O)C1CC1)c1ccc(Cl)c(Cl)c1 | . | . | . | . | . | /
COc1ccc(-c2nnc3sc(-c4ccco4)nn23)cc1OC | . | . | . | . | . | /
SMILES | Mdm2 MdmX PPI | UPR XBP1 act | ABHD5-PLIN5 inh | Granule exo inh | CHOP UPR activ | Exocytosis CP01
CC(=O)Nc1cc(-c2ccccc2F)cn2c(-c3ccccc3)cnc12 | / | / | . | 79 | / | 94
Oc1c(N=NC(=S)Nc2ccccc2F)c2ccccc2n1Cc1ccccc1 | . | . | . | . | . | /
CCN1c2ccccc2NC2C1C(C(C)=O)C(=O)N2c1ccc(Cl)cc1 (configuration not stated) | . | . | . | . | . | /
CC(C(=O)N1CCc2ccccc21)N1CCN(c2cccc(C(F)(F)F)c2)CC1 (configuration not stated) | . | . | . | 61 | . | .
O=C(NCC1CC1(Cl)Cl)Nc1ccc(Cl)c(Cl)c1 (configuration not stated) | . | . | . | 89.6 | . | .
O=C(c1cccc(C(F)(F)F)c1)N1CCCC1 | . | . | . | . | . | /
O=C(C1=C[C@@H](c2coc3ccccc3c2=O)C[C@@H](OCCCCO)O1)N1CCOCC1 | . | . | . | 66 | . | .
COc1cccc(-c2nc(NC(C)(C)C)c3ccccc3n2)c1O | . | . | . | 56.4 | . | .
O=C(CCCc1ccccc1)Nc1cccc([N+](=O)[O-])c1 | . | . | . | 57 | . | .
Cn1nc(C(C)(C)C)cc1NC(=O)C1(C)CCN1C(=O)c1ccccc1CCc1ccccc1 (configuration not stated) | / | / | . | 97.5 | / | .
O=C(CCC1CCCN(C(=O)C2(c3ccccc3)CC2)C1)N1CCN(c2ccccn2)CC1 (configuration not stated) | . | . | . | . | . | /
Cc1cccc(C)c1OCC(O)CN(Cc1ccccc1O)C1CCCCC1 (configuration not stated) | . | . | . | 57.3 | . | .
COc1ccc(Br)cc1CN(C)C(=O)CNC(=O)c1ccc2ccccc2c1 | . | . | . | 58 | . | .
COc1ccc(-c2nnc(COc3ccc4ccccc4c3)o2)cc1OC | . | . | . | . | . | /
CCN(/C=N/S(=O)(=O)c1ccc(Cl)cc1)CC | . | . | . | . | . | /
O=C(Nc1ccccc1N1CCOCC1)c1cccc(Oc2ccccc2)c1 | . | . | . | 63 | . | .
N#Cc1cn(CCCOc2ccccc2)c2ccccc12 | . | . | . | 67 | . | .
O=C1/C(=C/c2cccs2)Cc2ccccc21 | . | . | . | . | . | /
CCOC(=O)N1CCC(NC(=O)C2CCCN(Cc3nc(-c4ccc(CC)cc4)oc3C)C2)CC1 (configuration not stated) | . | . | . | 62.3 | . | .
CCOC(=O)C1CCCN(C(=O)Cn2cnc3c2c(=O)n(C)c(=O)n3C)C1 (configuration not stated) | . | . | . | . | . | /
